From paper PMC9939322 (Acta Pharmaceutica Sinica. B, 2022)
Ends that are not written are not given here.

System: mice with DSS-induced acute colitis
Test: Treatment of DSS-induced acute colitis in mice
Assay type: in vivo, C57BL/6 J mice
Settings: oral, daily, 7 days; Ac2-26 95.2 μg/kg; ATTN 35 mg/kg
Outline: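 Acute colitis induced in C57BL/6 J mice by 3% (w/v) DSS in drinking water for 7 days. Colitis mice were randomized into 4 groups and dosed daily by oral gavage with one of: saline, free peptide, peptide-free carrier nanoparticles (35 mg/kg), or peptide-loaded nanoparticles (35 mg/kg). Peptide dose was 95.2 μg/kg in every peptide-containing formulation.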

Ac2-26: pro-resolving peptide Ac2-26, synthesized by ChinaPeptides Co., Ltd. (Ac-AMVSEFLKQAWFIENEEQEYVQTVK; UniProt P04083 2-26, looked up, fragment)
depletion of goblet cells (PAS staining): no beneficial effects
